Data reported in ChEMBL document CHEMBL4257564, “Rational Design, Synthesis, and Pharmacological Characterization of Novel Ghrelin Receptor Inverse Agonists as Potential Treatment against Obesity-Related Metabolic Diseases” (J Med Chem, 2018).

Experiments:
Mus musculus [1] = assay: Anti-obesity activity in C57BL/6J mouse assessed as inhibition of anamorelin-induced increase in food intake by measuring cumulative food intake at 30 mg/kg, po pretreated for 10 mins followed by anamorelin addition and measured after 24 hrs post dose (reference value: 8.31 +/- 0.2 g)
[2] = Protein binding in human plasma at 1 uM after 6 hrs by equilibrium dialysis; assay type: ADME, cell-free; conditions: read-out: PPB
Method in brief: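 Compound spiked at 1.0 µM final (0.5% DMSO) into plasma. Equilibrium dialysis against DPBS pH 7.4 across a 12–14 kD membrane for 6 h at 37 °C, in triplicate. Buffer-only controls used for nonspecific binding. Unbound fraction = acceptor/donor concentration by LC-MS/MS; reported as % bound.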

MDR1 = assay: Apparent permeability across apical to basolateral side in MDCK2 cells expressing human MDR1 at 1 uM after 90 mins in absence of MDR1 inhibitor cyclosporine A by LC-MS/MS analysis; assay type: ADME, cell-based, Canis lupus familiaris, MDCK-II; conditions: dog, MDCK-MDR1
Method in brief: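 MDR1-MDCKII monolayers grown 4 days on transwell inserts, with integrity checked by TEER. Test item at 1 µM in HBSS/10 mM HEPES/25 mM glucose pH 7.4, in duplicate, added to the apical side. Receiver sampled after 90 min at 37 °C and analysed by LC-MS/MS; Papp = (dMr/dt)/(A×C0).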

[3] = molecular target: T1, Growth hormone secretagogue receptor type 1 (Homo sapiens, UniProt Q92847); assay: Antagonist activity at recombinant human GHSR1a expressed in HEK293 cells assessed as inhibition of ghrelin-induced intracellular calcium release incubated for 20 secs and measured after 2 mins by FLIPR assay; assay type: functional, cell-based
T1 sequence (Q92847 whole entry): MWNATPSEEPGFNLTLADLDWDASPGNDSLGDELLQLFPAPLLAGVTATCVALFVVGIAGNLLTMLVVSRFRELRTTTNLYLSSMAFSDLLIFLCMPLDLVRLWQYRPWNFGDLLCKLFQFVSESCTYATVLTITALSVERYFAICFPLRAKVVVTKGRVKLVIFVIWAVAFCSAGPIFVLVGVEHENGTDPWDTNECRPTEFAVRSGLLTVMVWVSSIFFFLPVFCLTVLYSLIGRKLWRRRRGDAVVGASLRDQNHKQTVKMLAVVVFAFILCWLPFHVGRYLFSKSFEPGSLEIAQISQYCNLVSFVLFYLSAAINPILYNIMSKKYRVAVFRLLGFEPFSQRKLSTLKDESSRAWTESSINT
Method in brief: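 HEK293/GHSR1a cells were dye-loaded for 30-60 min. Compounds and 10 nM ghrelin were added at t = 20 s, with a 15 min compound preincubation described. Calcium response was read for 2 min. IC50 was taken from dose-response fits of the reduction in ghrelin response; mean of at least two independent runs done in triplicate.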

[4] = molecular target: T1, Growth hormone secretagogue receptor type 1; assay: Inverse agonist at recombinant human GHSR1a expressed in HEK293 cells assessed as decrease in IP1 accumulation after 1 hr by IP1-d2-based HTRF assay; assay type: functional, cell-based; conditions: read-out: EC50
Method in brief: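 HEK293 cells stably expressing human GHSR1a were seeded on Matrigel in complete DMEM for 18–22 h at 37 °C, 5% CO2. Compound in stimulation buffer was applied for 1 h at 37 °C. IP1-d2 and Tb-cryptate were then added for 1 h at room temperature, with HTRF read at 620/665 nm. Mean of at least two independent runs in triplicate.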

Mus musculus [5] = assay: Anti-obesity activity in C57BL/6J mouse assessed as inhibition of anamorelin-induced increase in food intake by measuring cumulative food intake at 10 mg/kg, ip pretreated for 10 mins followed by anamorelin addition and measured after 4 hrs post dose (reference value: 2.09 +/- 0.08 g); assay type: functional
Method in brief: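 Male C57BL/6J mice (18–22 g at arrival), fed ad libitum. Dosed 10 mg/kg i.p. at t = 0 in 10% DMAC/6% Solutol HS 15/84% PBS, then anamorelin 30 mg/kg p.o. (0.5% CMC) at 10 min. Cumulative food intake recorded at 1, 2, 4, 8 and 24 h; n=6 per group; mean ± SEM; ANOVA with Dunnett test versus vehicle+anamorelin.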

Work on `Cc1cc(-c2ccc3c(c2)CC[C@H]3N2CCC(N(C)C(=O)N[C@@H](C)c3ccc(C#CC4CC4)c(Cl)c3Cl)CC2)ncn1` yielded an Activity (Mus musculus [1]) of 7.42 g, a fraction unbound at 6 h, 1 µM [2] of 0.0001 and a Papp A→B at 1.5 h, 1 µM (MDR1) of 3.9 ×10⁻⁶ cm/s. It also gave an IC50 [3] of 68.2 nM, an EC50 [4] of 29.4 nM and an Activity (Mus musculus [5]) of 1.66 g.
